Test results taken from ChEMBL document CHEMBL1142895, “Discovery of a new insecticide lead by optimizing a target-diverse scaffold: tetrazolinone derivatives” (2007).
Activity calls are given as the source filed them. The rule behind the calls is not given here.

Legend:
Sorghum bicolor [1] = test: Inhibition of root growth of Sorghum bicolor at 100 mg/L; type: functional
Method in brief: (§1)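 Seeds of each species were grown in Petri dishes with 10 seeds per dish, at 28 °C, 70–80% RH, 16:8 h light:dark photoperiod and 3000 lx light for 5 days. Root and stem lengths were measured for the 10 seeds and averaged. Each test and its controls were run in three replicates, and the data were given probit analysis.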

Cucumis sativus [2] = test: Inhibition of root growth of Cucumis sativus at 100 mg/L; type: functional; method in brief: as §1
Cucumis sativus [3] = test: Herbicidal activity against Cucumis sativus at 450 g ai/ha in greenhouse in vivo test; type: functional, organism-based
Cucumis sativus [4] = test: Inhibition of stem growth of Cucumis sativus at 100 mg/L; type: functional; method in brief: as §1
Sorghum bicolor [5] = test: Herbicidal activity against Sorghum bicolor at 450 g ai/ha in greenhouse in vivo test; type: functional, organism-based
[6] = test system: Brassica rapa subsp. oleifera; test: Inhibition of root growth of Brassica campestris at 100 mg/L; type: functional; method in brief: as §1
Echinochloa crus-galli [7] = test: Inhibition of stem growth of Echinochloa crus-galli at 100 mg/L; type: functional; method in brief: as §1
Triticum aestivum [8] = test: Herbicidal activity against Triticum aestivum at 450 g ai/ha in greenhouse in vivo test; type: functional, organism-based
Aphis = test: Insecticidal activity against Aphis medicagini at 250 mg/L; type: functional
Method in brief: (§2)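 Groups of 10 of each species were placed in glass Petri dishes and sprayed with test solution using a Potter sprayer. After air-drying, they were held under normal rearing conditions. Mortality at 72 h was taken from the number and size of live larvae relative to untreated controls.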

Radish [9] = test: Inhibition of stem growth of Raphanus sativus at 100 mg/L; type: functional; method in brief: as §1
[10] = test system: Brassica rapa subsp. oleifera; test: Inhibition of stem growth of Brassica campestris at 100 mg/L; type: functional; method in brief: as §1
Echinochloa crus-galli [11] = test: Herbicidal activity against Echinochloa crus-galli at 450 g ai/ha in greenhouse in vivo test; type: functional, organism-based
Triticum aestivum [12] = test: Inhibition of root growth of Triticum aestivum at 100 mg/L; type: functional; method in brief: as §1
Sorghum bicolor [13] = test: Inhibition of stem growth of Sorghum bicolor at 100 mg/L; type: functional; method in brief: as §1
Radish [14] = test: Herbicidal activity against Raphanus sativus at 450 g ai/ha in greenhouse in vivo test; type: functional, organism-based
Radish [15] = test: Inhibition of root growth of Raphanus sativus at 100 mg/L; type: functional; method in brief: as §1
Echinochloa crus-galli [16] = test: Inhibition of root growth of Echinochloa crus-galli at 100 mg/L; type: functional; method in brief: as §1
[17] = test system: Brassica rapa subsp. oleifera; test: Herbicidal activity against Brassica campestris at 450 g ai/ha in greenhouse in vivo test; type: functional, organism-based
Triticum aestivum [18] = test: Inhibition of stem growth of Triticum aestivum at 100 mg/L; type: functional; method in brief: as §1
Tetranychus cinnabarinus = test: Insecticidal activity against Tetranychus cinnabarinus at 250 mg/L; type: functional; method in brief: as §2

Compound	inhibition at 100 µg/mL (Sorghum bicolor [1]) [%]	inhibition at 100 µg/mL (Cucumis sativus [2]) [%]	Activity (Cucumis sativus [3])	inhibition at 100 µg/mL (Cucumis sativus [4]) [%]	Activity (Sorghum bicolor [5])	inhibition at 100 µg/mL [6] [%]	inhibition at 100 µg/mL (Echinochloa crus-galli [7]) [%]	Activity (Triticum aestivum [8])	Activity (Aphis) [%]	inhibition at 100 µg/mL (Radish [9]) [%]	inhibition at 100 µg/mL [10] [%]	Activity (Echinochloa crus-galli [11])	inhibition at 100 µg/mL (Triticum aestivum [12]) [%]	inhibition at 100 µg/mL (Sorghum bicolor [13]) [%]	Activity (Radish [14])	inhibition at 100 µg/mL (Radish [15]) [%]	inhibition at 100 µg/mL (Echinochloa crus-galli [16]) [%]	Activity [17]	inhibition at 100 µg/mL (Triticum aestivum [18]) [%]	Activity (Tetranychus cinnabarinus) [%]
CCOC(=O)C(C)n1nnn(-c2ccc(Cl)cc2)c1=O (stereo not given)	95	0	inactive	0	inactive	0	0	inactive	0	50	0	inactive	80	40	inactive	70	0	inactive	70	97.1
CCOC(=O)CSc1nnc(Cn2nnn(-c3ccc(Cl)cc3)c2=O)o1	0	0	inactive	0	inactive	50	0	inactive	0	0	60	inactive	0	0	inactive	50	0	inactive	0	2.9
CC(C)(C)c1ccc(CSc2cnn(C(C)(C)C)c(=O)c2Cl)cc1 [PYRIDABEN]																				100
COc1cccc(Cn2nnn(-c3ccc(Cl)cc3)c2=O)c1	0	0	inactive	0	inactive	0	0	inactive	3.3	0	0	inactive	0	0	inactive	0	0	inactive	0	0
O=c1c(Cn2nnn(-c3ccccc3Cl)c2=O)coc2ccccc12	50	0	inactive	0	inactive	50	0	inactive	13.3	30	30	inactive	0	30	inactive	50	0	inactive	30	2.9
Cc1cccc(Cn2nnn(-c3ccc(Cl)cc3)c2=O)c1	0	0	inactive	0	inactive	80	0	inactive	8.3	70	90	inactive	0	0	inactive	80	0	inactive	0	4.3
C=CCn1nnn(-c2ccc(Cl)cc2)c1=O	60	40	inactive	30	inactive	50	50	inactive	3.3	80	50	inactive	80	60	inactive	80	0	inactive	80	4.3
O=c1n(Cc2nnc(SCc3cccc(Cl)c3)s2)nnn1-c1ccc(Cl)cc1	40	0	inactive	40	inactive	0	0	inactive	2.9	30	0	inactive	60	50	inactive	50	0	inactive	70	5.7
O=c1n(Cc2ccc(Br)cc2)nnn1-c1ccc(Cl)cc1	0	0	inactive	0	inactive	0	0	inactive	13.3	0	0	inactive	0	0	inactive	0	0	inactive	30	0
O=c1n(Cc2cccc(F)c2)nnn1-c1ccc(Cl)cc1	0	50	inactive	30	inactive	0	0	inactive	0	0	0	inactive	40	0	inactive	0	70	inactive	40	5.7
O=c1n(Cc2nnc(SCc3cccc(F)c3)s2)nnn1-c1ccc(Cl)cc1	40	30	inactive	30	inactive	40	70	inactive	0	50	0	inactive	40	40	inactive	50	50	inactive	70	2.9
CCOC(=O)C(C)Sc1nnc(Cn2nnn(-c3ccc(Cl)cc3)c2=O)s1 (stereo not given)	80	60	inactive	60	inactive	85	40	inactive	0	50	80	inactive	70	70	inactive	80	50	inactive	50	0
C=CCn1nnn(-c2ccccc2Cl)c1=O	0	0	inactive	60	inactive	0	0	inactive	1.7	0	60	inactive	50	0		0	0	inactive	50	98.6
